According to ChEMBL document CHEMBL4330119 (J Med Chem, 2019):
Calls of active or inactive are those of the source.

Experiments:
Mus musculus [1] = experiment: In vivo antagonist activity at MOR in Swiss Webster mouse assessed reduction in morphine-induced antinociceptive effect by measuring morphine MPE at 10 mg/kg, sc preincubated for 5 mins followed by morphine addition and measured after 20 min post morphine challenge by tail immersion test relative to control; assay type: functional
How it was run: (§1)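 Male Swiss Webster mice, 5 per group. […] Baseline latency 2–4 s, 10 s cutoff. %MPE calculated per mouse. AD50 by least-squares linear regression, 95% CI by Bliss method.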

[2] = biological target: Delta-type opioid receptor (Mus musculus, UniProt P32300); experiment: Displacement of [3H]-diprenorphine from mouse DOR expressed in CHO cell membranes by competitive radioligand binding assay
How it was run: (§2)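 30 μg CHO membrane protein incubated with radioligand and varying competitor in TME buffer (50 mM Tris, 3 mM MgCl2, 0.2 mM EGTA, pH 7.4). Bound ligand separated by filtration. […] IC50 from Hill plots, converted to Ki by Cheng–Prusoff.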

Mus musculus [3] = experiment: Induction of withdrawal symptoms in morphine-pelleted Swiss Webster mouse model assessed as escape jumps at 1 mg/kg, sc measured after 72 hrs […] for 20 mins; assay type: organism-based; conditions: in vivo
How it was run: (§3)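 Withdrawal precipitated 72 h after implantation by sc compound, after 30 min habituation to an open Plexiglas chamber. Wet dog shakes, escape jumps and paw tremors counted over 20 min, five mice per group. Naloxone 1 mg/kg sc as reference.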

[4] = biological target: Kappa-type opioid receptor (Mus musculus, UniProt P33534); experiment: Displacement of [3H]-diprenorphine from mouse KOR expressed in CHO cell membranes by competitive radioligand binding assay; how it was run: as §2
Mus musculus [5] = experiment: Antinociceptive activity in Swiss Webster mouse at 10 mg/kg, sc measured after 20 min post dose by tail immersion test; assay type: functional, organism-based
How it was run: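 Male Swiss Webster mice, 7–8 weeks, 5 per group. Compound given sc, tail immersed in 56 ± 0.1 °C water 20 min later. Only mice with baseline latency of 2–4 s were used. 10 s cutoff. %MPE = [(test – control)/(10 – control)] × 100.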

Mus musculus [6] = experiment: Induction of withdrawal symptoms in morphine-pelleted Swiss Webster mouse model assessed as paw tremors […] at 5 mg/kg, sc measured after 72 hrs […] for 20 mins; assay type: organism-based; conditions: in vivo; how it was run: as §3
Mus musculus [7] = experiment: Induction of withdrawal symptoms in morphine-pelleted Swiss Webster mouse model assessed as dog shakes at 5 mg/kg, sc measured after 72 hrs […] for 20 mins; assay type: organism-based; conditions: in vivo; how it was run: as §3
[8] = biological target: Mu-type opioid receptor (Mus musculus) (UniProt P42866); experiment: Antagonist activity at mouse MOR expressed in CHO cell membranes assessed as inhibition of DAMGO-stimulated [35S]GTPgammaS binding after 90 mins relative to DAMGO; assay type: functional
Mus musculus [9] = experiment: Induction of withdrawal symptoms in morphine-pelleted Swiss Webster mouse model assessed as escape jumps at 5 mg/kg, sc measured after 72 hrs […] for 20 mins; assay type: organism-based; conditions: in vivo; how it was run: as §3
Mus musculus [10] = experiment: In vivo antagonist activity at MOR in sc dosed Swiss Webster mouse assessed reduction in morphine-induced antinociceptive effect by measuring morphine MPE preincubated for 5 mins followed by morphine addition and measured after 20 min post morphine challenge by tail immersion test; assay type: functional; how it was run: as §1
Mus musculus [11] = experiment: Induction of withdrawal symptoms in morphine-pelleted Swiss Webster mouse model assessed as dog shakes at 1 mg/kg, sc measured after 72 hrs […] for 20 mins; assay type: organism-based; conditions: in vivo; how it was run: as §3
Mus musculus [12] = experiment: Induction of withdrawal symptoms in morphine-pelleted Swiss Webster mouse model assessed as paw tremors […] at 10 mg/kg, sc measured after 72 hrs […] for 20 mins; assay type: organism-based; conditions: in vivo; how it was run: as §3
Mus musculus [13] = experiment: Induction of withdrawal symptoms in morphine-pelleted Swiss Webster mouse model assessed as dog shakes at 50 to 100 mg/kg, sc measured after 72 hrs […] for 20 mins; assay type: organism-based; conditions: in vivo; how it was run: as §3
Mus musculus [14] = experiment: Induction of withdrawal symptoms in morphine-pelleted Swiss Webster mouse model assessed as dog shakes at 10 mg/kg, sc measured after 72 hrs […] for 20 mins; assay type: organism-based; conditions: in vivo; how it was run: as §3
Mus musculus [15] = experiment: Induction of withdrawal symptoms in morphine-pelleted Swiss Webster mouse model assessed as paw tremors […] at 50 to 100 mg/kg, sc measured after 72 hrs […] for 20 mins; assay type: organism-based; conditions: in vivo; how it was run: as §3
Mus musculus [16] = experiment: Induction of withdrawal symptoms in morphine-pelleted Swiss Webster mouse model assessed as escape jumps at 50 mg/kg, sc measured after 72 hrs […] for 20 mins; assay type: organism-based; conditions: in vivo; how it was run: as §3
Mus musculus [17] = experiment: Induction of withdrawal symptoms in morphine-pelleted Swiss Webster mouse model assessed as escape jumps at 10 mg/kg, sc measured after 72 hrs […] for 20 mins; assay type: organism-based; conditions: in vivo; how it was run: as §3
Mu-type opioid receptor [18] = biological target: T1, Mu-type opioid receptor (Mus musculus, UniProt P42866); experiment: Antagonist activity at mouse MOR expressed in CHO cell membranes assessed as inhibition of DAMGO-stimulated [35S]GTPgammaS binding after 90 mins; assay type: functional
Mus musculus [19] = organism: Mus musculus; experiment: Selectivity ratio of Ki for mouse KOR expressed in CHO cell membranes to Ki for mouse MOR expressed in CHO cell membranes; assay type: cell-based
How it was run: (§4)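 Ratio of Ki values from competition binding: 30 μg CHO membranes in TME pH 7.4, filtration. IC50 converted to Ki by Cheng–Prusoff.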

Mu-type opioid receptor [20] = biological target: T1, Mu-type opioid receptor; experiment: Displacement of [3H]-naloxone from mouse MOR expressed in CHO cell membranes by competitive radioligand binding assay; how it was run: as §2
Mus musculus [21] = organism: Mus musculus; experiment: Selectivity ratio of Ki for mouse DOR expressed in CHO cell membranes to Ki for mouse MOR expressed in CHO cell membranes; assay type: cell-based; how it was run: as §4
Mus musculus [22] = experiment: Induction of withdrawal symptoms in morphine-pelleted Swiss Webster mouse model assessed as paw tremors […] at 1 mg/kg, sc measured after 72 hrs […] for 20 mins; assay type: organism-based; conditions: in vivo; how it was run: as §3

Compound | Ki [2] [nM] | Ki [4] [nM] | Emax [8] [%] | inhibition (Mus musculus [1]) | also measured
N#Cc1cnccc1C(=O)N[C@@H]1CC[C@@]2(O)[C@H]3Cc4ccc(O)c5c4[C@@]2(CCN3CC2CC2)[C@H]1O5 | 46.3 | 2.74 | 26.1 |  | inhibition in vivo at 10 mg/kg (Mus musculus [1]): 7.8%; Activity (Mus musculus [3]): Non-Toxic; Activity (Mus musculus [5]): inactive; Activity (Mus musculus [6]): Toxic; Activity (Mus musculus [7]): Toxic; Activity (Mus musculus [9]): Toxic; ED50 (Mus musculus [10]): 1.75 mg/kg; inhibition (Mus musculus [10]): Dose-dependent effect; Activity (Mus musculus [11]): Non-Toxic
O=C(N[C@@H]1CC[C@@]2(O)[C@H]3Cc4ccc(O)c5c4[C@@]2(CCN3CC2CC2)[C@H]1O5)c1ccncc1F | 157 | 4.8 |  |  | Activity (Mus musculus [12]): Non-Toxic; inhibition in vivo at 10 mg/kg (Mus musculus [1]): 6.2%; Activity (Mus musculus [13]): Non-Toxic; Activity (Mus musculus [14]): Non-Toxic; Activity (Mus musculus [15]): Toxic; ED50 (Mus musculus [10]): 2.82 mg/kg; Activity (Mus musculus [16]): Non-Toxic; Activity (Mus musculus [17]): Non-Toxic
O=C(O)c1cnccc1C(=O)N[C@@H]1CC[C@@]2(O)[C@H]3Cc4ccc(O)c5c4[C@@]2(CCN3CC2CC2)[C@H]1O5 | 55.6 | 2.43 | 29.3 | inactive | EC50 (Mu-type opioid receptor [18]): 1.83 nM; Ratio Ki (Mus musculus [19]): 3.2; Ki (Mu-type opioid receptor [20]): 0.76 nM; Ratio Ki (Mus musculus [21]): 73.2
COC(=O)c1cnccc1C(=O)N[C@@H]1CC[C@@]2(O)[C@H]3Cc4ccc(O)c5c4[C@@]2(CCN3CC2CC2)[C@H]1O5 | 137 | 11.7 | 29.2 | inactive | 
O=C(N[C@@H]1CC[C@@]2(O)[C@H]3Cc4ccc(O)c5c4[C@@]2(CCN3CC2CC2)[C@H]1O5)c1ccncc1C1CCCCCC1 | 15 | 5.16 | 48.3 | inactive | 
CCc1cnccc1C(=O)N[C@@H]1CC[C@@]2(O)[C@H]3Cc4ccc(O)c5c4[C@@]2(CCN3CC2CC2)[C@H]1O5 | 42.9 | 9.18 | 41.6 | inactive | 
O=C(N[C@@H]1CC[C@@]2(O)[C@H]3Cc4ccc(O)c5c4[C@@]2(CCN3CC2CC2)[C@H]1O5)c1ccncc1C(F)(F)F | 61.8 | 12.5 | 31.9 | inactive | EC50 (Mu-type opioid receptor [18]): 1.38 nM; Ratio Ki (Mus musculus [19]): 29.1; Ki (Mu-type opioid receptor [20]): 0.43 nM; Ratio Ki (Mus musculus [21]): 144
O=C(N[C@@H]1CC[C@@]2(O)[C@H]3Cc4ccc(O)c5c4[C@@]2(CCN3CC2CC2)[C@H]1O5)c1ccncc1-c1ccccc1 | 44.8 | 3.42 | 44.4 | inactive | 
CC(C)Cc1cnccc1C(=O)N[C@@H]1CC[C@@]2(O)[C@H]3Cc4ccc(O)c5c4[C@@]2(CCN3CC2CC2)[C@H]1O5 | 149 | 75.6 | 27.3 | inactive | 
O=C(N[C@@H]1CC[C@@]2(O)[C@H]3Cc4ccc(O)c5c4[C@@]2(CCN3CC2CC2)[C@H]1O5)c1ccncc1C1CCCCC1 | 11.2 | 3.32 | 51.6 | inactive | 
C=CCN1CC[C@]23c4c5ccc(O)c4O[C@H]2C(=O)CC[C@@]3(O)[C@H]1C5 [NALOXONE] |  |  |  |  | Activity (Mus musculus [3]): Toxic; Activity (Mus musculus [11]): Toxic; Activity (Mus musculus [22]): Toxic
O=C(N[C@@H]1CC[C@@]2(O)[C@H]3Cc4ccc(O)c5c4[C@@]2(CCN3CC2CC2)[C@H]1O5)c1ccncc1C1CCCC1 | 34 | 8.16 |  | inactive | 
O=C(N[C@@H]1CC[C@@]2(O)[C@H]3Cc4ccc(O)c5c4[C@@]2(CCN3CC2CC2)[C@H]1O5)c1ccncc1[N+](=O)[O-] | 95.6 | 4.46 | 39.1 | inactive | 
